Laboratory results taken from PubChem BioAssay.
Activity calls are given as the source filed them.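 How the source made its calls, unless noted: active means viability at or below 10% of carrier control in both of two separate runs; inconclusive means viability at or below 10% in only one of the two runs; inactive means the rest.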

Experiments:
[1] = SK-BR-3 cell growth inhibitors, pilot screen, 24 h, human (AID 572); details: SK-BR-3 viability, CellTiter-Glo luminescence, at 10 µM, stronger effect = lower value;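 further: compound exposure lasted between 18 and 24 h rather than exactly 24 h; 100% = carrier-treated control wells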
[2] = HUVEC growth inhibition – cell-based, human, primary screen (AID 575;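 active means viability at or below 30% in both replicate assays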;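 further: 100% = median of untreated cell wells with 0.1% DMSO on each plate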); details: HUVEC proliferation, CellTiter-Glo luminescence, 72 h; at 10 µM; stronger effect = lower value
How it was run: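 Timing: 72 h treatment at 37 °C; material: HUVEC primary cells; technique: CellTiter-Glo luminescence measuring cellular ATP; controls: vehicle and MePR control wells; measure: percent of median DMSO-control luminescence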

[3] = growth inhibitors of H69AR lung tumor, primary screen, human, duplicate replicates (AID 580;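 active means viability at or under a set limit in both replicates, limit being median viability minus 3 SD, cut at about 48% in these data, passing the limit was not always enough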;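 further: 100% = mean luminescence of untreated wells and 0% = no signal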); details: H69AR lung tumor cells viability, ATP luminescence, 72 h; at 10 µM; stronger effect = lower value
[4] = reversal of MRP1-mediated doxorubicin resistance, pilot screen, H69AR cells, doxorubicin co-treatment (AID 601;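 active means viability loss from added drug above about 55%, and viability with drug at most 40%, in both replicates, limit read from the data, passing the limit was not always enough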); details: CellTiter-Glo, 72 h, at 10 µM; for differential viability (reversal): stronger effect = higher value
[5] = 384-well plate pilot, post-Golgi transport modulator project, inhibition of yeast transport mutant growth (AID 636; in the data active means inhibition above about 31%); details: absorbance 615 nm, about 18 h, stronger effect = higher value
[6] = growth suppression of yeast trafficking mutant, preliminary HTS, modulators of trafficking downstream of Golgi apparatus project, 1536-format plate, OD 615 nm (AID 637; in the data active means inhibition above about 30%); details: yeast transport mutant growth, absorbance 615 nm, 18 h; stronger effect = higher value
[7] = H69AR cells + 2 uM doxorubicin, measured here: viability with 2 uM doxorubicin, stronger effect = lower value
[8] = H69AR cells, compound alone cytotoxicity

Row | Structure (SMILES) | viability [1] | viability [2] | viability [3] | differential viability (reversal) ([4]; H69AR cells + 2 uM doxorubicin) | viability [4, 7] [%] | viability [4, 8] [%] | inhibition [5] | inhibition [6]
1 | O=C(NCCN1CCOCC1)NC1(C(F)(F)F)Oc2ccc(Cl)cc2O1 (centres undefined) | 107% (inactive) | 57.1% (inactive) | 22.6% (active) | -16.8% (inactive) | 39.5 | 22.6 | -7.53% (inactive) | 0% (inactive)
2 | O=C(CSc1nnc(NC(=O)C2CCC2)s1)NC1CC1 | 100% (inactive) | 106% (inactive) | 106% (inactive) | 12.2% (inactive) | 93.4 | 106 | -6.76% (inactive) | 2% (inactive)
3 | N[C@@H](Cc1ccc(O)c(I)c1)C(=O)O | 87% (inactive) | 87.5% (inactive) | 105% (inactive) | 15.7% (inactive) | 89.3 | 105 | -4.81% (inactive) | -1.33% (inactive)
4 | Cc1cccc2c(=O)oc(-c3ccc4c(c3)C(=O)N(CC3CCCO3)C4=O)nc12 (centres undefined) | 95% (inactive) | 101% (inactive) | 98.7% (inactive) | 5.85% (inactive) | 92.8 | 98.7 | -4.25% (inactive) | 6.77% (inactive)
5 | CCOc1ccc(NC(=O)CC2NCCNC2=O)cc1 (centres undefined) | 125% (inactive) | 108% (inactive) | 95.3% (inactive) | 2.51% (inactive) | 92.8 | 95.3 | -5.95% (inactive) | -2.36% (inactive)
6 | Cc1nc(NC(=O)C23CCC(C)(C(=O)O2)C3(C)C)sc1C (centres undefined) | 133% (inactive) | 107% (inactive) | 99.2% (inactive) | 13.9% (inactive) | 85.4 | 99.2 | -2.99% (inactive) | 0.16% (inactive)
7 | CCOC(=O)c1[nH]c(CSc2nnc(-c3ccncc3)n2CCOC)c(C(=O)OCC)c1C | 94% (inactive) | 96.7% (inactive) | 94.8% (inactive) | 4.23% (inactive) | 90.6 | 94.8 | -5.19% (inactive) | 1.31% (inactive)
8 | CC(=O)OCC1=C(C(=O)O)N2C(=O)[C@@H](NC(=O)Cc3cccs3)[C@H]2SC1 | 141% (inactive) | 94.8% (inactive) | 94.2% (inactive) | 3.98% (inactive) | 90.2 | 94.2 | -4.81% (inactive) | 8.5% (inactive)
9 | COc1cccc2c(=O)cc(C)n(CC(=O)Nc3ccc(C)c(C)c3)c12 | 105% (inactive) | 84.5% (inactive) | 95.5% (inactive) | 13.4% (inactive) | 82.1 | 95.5 | -8.4% (inactive) | -2.91% (inactive)
10 | O=C(O)CCN(CCC(=O)O)c1nnc(SCc2ccccc2)s1 | 91% (inactive) | 107% (inactive) | 93.6% (inactive) | 7.11% (inactive) | 86.5 | 93.6 | -6.16% (inactive) | -3.55% (inactive)
11 | CCCOc1cccc(NC(=O)c2c(-c3ccccc3)noc2C)c1 | 94% (inactive) | 89.7% (inactive) | 86.7% (inactive) | -15.2% (inactive) | 102 | 86.7 | 0.78% (inactive) | -1.97% (inactive)
12 | Cc1ccc(C(O)c2nc3ccccc3n2C(C)C)cc1 (centres undefined) | 62% (inactive) | 101% (inactive) | 91.5% (inactive) | 3.7% (inactive) | 87.8 | 91.5 | -7.53% (inactive) | -5.82% (inactive)
13 | Cc1cccc(N2C(=O)CC(N(C(=O)c3ccco3)c3cccc(C)c3)C2=O)c1 (centres undefined) | 104% (inactive) | 98.8% (inactive) | 98.5% (inactive) | -3.33% (inactive) | 102 | 98.5 | 0% (inactive) | 6.13% (inactive)
14 | COc1ccc(C2c3c(oc4ccccc4c3=O)C(=O)N2Cc2ccncc2)cc1OC (centres undefined) | 91% (inactive) | 96.7% (inactive) | 93.7% (inactive) | -2.17% (inactive) | 95.8 | 93.7 | -7.84% (inactive) | 0.18% (inactive)
15 | NC(N)=NC(N)=NCCc1ccccc1 | 103% (inactive) | 104% (inactive) | 99.4% (inactive) | -0.22% (inactive) | 99.6 | 99.4 | 0.65% (inactive) | -0.67% (inactive)
16 | O=C1C2CC=C(Cl)CC2C(=O)N1CNc1ccccn1 (centres undefined) | 112% (inactive) | 108% (inactive) | 98.8% (inactive) | -6.09% (inactive) | 105 | 98.8 | -2.05% (inactive) | 5.65% (inactive)
17 | CCc1nc(SCC(=O)NCc2ccco2)c2c3c(sc2n1)CCCC3 | 97% (inactive) | 78.8% (inactive) | 67.8% (inactive) | -9.31% (inactive) | 77.1 | 67.8 | -3.12% (inactive) | -3.44% (inactive)
18 | c1ccc(-c2cc(-c3nc(-c4ccccn4)no3)c3ccccc3n2)cc1 | 139% (inactive) | 63.9% (inactive) | 59% (inactive) | 2.75% (inactive) | 56.3 | 59 | -2.7% (inactive) | 8% (inactive)
19 | CCn1c(SCC(=O)c2ccc(C)cc2)nnc1-c1ccoc1C | 89% (inactive) | 114% (inactive) | 108% (inactive) | 8.75% (inactive) | 99.2 | 108 | -5.14% (inactive) | 0.36% (inactive)
20 | O=C(NC1CCCC1)C(c1cccs1)N(Cc1ccco1)C(=O)Cn1nnc(-c2cccs2)n1 (centres undefined) | 71% (inactive) | 87.3% (inactive) | 92.8% (inactive) | -1.47% (inactive) | 94.3 | 92.8 | -8.22% (inactive) | -0.48% (inactive)
21 | CN=c1sc2ccccc2n1CC(O)COCc1ccco1 (centres undefined) | 107% (inactive) | 86.6% (inactive) | 98.4% (inactive) | 10.8% (inactive) | 87.5 | 98.4 | -8.49% (inactive) | 1.94% (inactive)
22 | C=CCN1C(=O)C2(/C(=C(\O)c3ccc4c(c3)OCCO4)C(=O)C(=O)N2CCCOC)c2ccccc21 (centres undefined) | 109% (inactive) | 96.6% (inactive) | 95.9% (inactive) | 11.2% (inactive) | 84.7 | 95.9 | -8.36% (inactive) | 0.48% (inactive)
23 | CSc1ncc(Cl)c(C(=O)Nc2ccc(S(=O)(=O)N3CCOCC3)cc2)n1 | 85% (inactive) | 97% (inactive) | 101% (inactive) | 9.55% (inactive) | 91.8 | 101 | -7.67% (inactive) | 0.36% (inactive)
